In PMC8137654 (Bioconjugate chemistry, 2021):
Entries after “also recorded” stand apart in the source; their conditions may differ. Each block holds one compound with its values, some of them ahead of it. Non-standard residues stand in square brackets, D forms with d. Residues, ends and D or L forms follow the SMILES beside them. ξ: configuration not given here. *: point of attachment. X1 = COc1cc(N=Nc2ccccc2[N+](=O)[O-])c(C)cc1N=Nc1ccc(N(C)CCCC(=O)*)cc1; X2 = O=C(O)c1cc(C(=O)*)ccc1-c1c2ccc(=O)cc-2oc2cc(O)ccc12; X3 = O=P(O)(O)C(O)(CCN*)P(=O)(O)O; ξH = NC(Cc1c[nH]cn1)C(=O)O; ξQ = NC(=O)CCC(N)C(=O)O; ξP = O=C(O)C1CCCN1; βAla = NCCC(=O)O

Key:
[1] = OFS-1 fluorescence in water without enzyme; assay type: physicochemical; details: 10 μM OFS-1 in water, 48 h, 37 °C
[2] = test system: human osteoclasts; assay: Activation of OFS-1 adsorbed on HAp by resorbing human osteoclasts; assay type: cell-based
Outline: (§1)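 HAp […]-coated polystyrene wells were pre-treated with 5.0 μM OFS-1 and washed with PBS. They were then seeded with human osteoclasts, alone or co-cultured with RPMI-8226-Luc myeloma cells, with or without 30 nM odanacatib. Wells were imaged by bright-field and fluorescence microscopy (time-lapse video) for 24 h at 37 °C to record resorption pits and probe fluorescence.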

[3] = test system: osteoclasts co-cultured with RPMI-8226-Luc human multiple myeloma cells; assay: Activation of OFS-1 on HAp by osteoclasts co-cultured with RPMI-8226-Luc cells; assay type: cell-based
Outline: as §1

[4] = target: T1, Ctsk (Homo sapiens, UniProt P43235); assay type: biochemical
T1 sequence (P43235 115-329): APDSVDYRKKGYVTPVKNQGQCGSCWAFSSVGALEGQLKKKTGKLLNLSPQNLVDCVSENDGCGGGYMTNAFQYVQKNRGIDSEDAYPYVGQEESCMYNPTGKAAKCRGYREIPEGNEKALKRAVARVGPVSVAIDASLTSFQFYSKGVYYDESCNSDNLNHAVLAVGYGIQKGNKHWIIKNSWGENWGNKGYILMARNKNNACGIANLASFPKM
Outline: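 Probe kept in solution at pH 7 with 20 nM initial human Ctsk. Ctsk inhibitor added to the assay mixture at 0, 1, 5, 10, 30, 50 or 100 nM (n = 3). Fluorescence followed over time through a 2 h incubation, with an enzyme-free control.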

[5] = test system: RPMI-8226-Luc human multiple myeloma cells engrafted in NSG/BLT humanized mice; assay: In vivo fluorescence imaging of multiple myeloma-induced osteolysis; design: species or system mouse
Outline: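 NSG mice were co-grafted with human CD34+ hematopoietic stem cells, liver and thymus and irradiated (NSG/BLT). RPMI-8226-Luc cells (15×10^6 per mouse, 100 μL) were given by tail vein; controls received vehicle. Seven days later, 100 μL of 50 μM OFS-1 was injected retro-orbitally. In vivo fluorescence and bioluminescence imaging was done 3, 4 and 5 wk after cell injection, plus ex vivo micro-CT. Control n = 1, myeloma mice n = 3.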

[6] = target: T1, Ctsk; assay: Kinetics of Ctsk-catalyzed OFS-1 activation in solution; assay type: biochemical
[7] = Adsorption on hydroxyapatite and bone mineral
[8] = target: T1, Ctsk; assay: Ctsk-induced fluorogenesis of OFS-1 pre-adsorbed on HAp with/without odanacatib; assay type: biochemical; details: HAp treated overnight with 0.5 μM OFS-1 in 50 mM acetate pH 5.5, washed; 20 nM Ctsk, 37 °C, 2 h
Outline: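 […] (HAp)-coated polystyrene wells soaked overnight in probe in acetate buffer, then washed repeatedly with water to remove unbound probe. Wells covered with human Ctsk, with Ctsk inhibitor at 0, 1, 5, 10, 30, 50 or 100 nM (n = 3). Fluorescence read at 1 min intervals in a plate reader at 37 °C.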

[9] = ref [14]; cited from earlier work
[10] = target: T1, Ctsk; details: reported value; ref [25]; cited from earlier work
[11] = target: T1, Ctsk; details: cited from earlier work

OFS-1 fluorescence without enzyme ([4]; control lacking enzyme, 2 h incubation): essentially unchanged
fluorescence on exposure to Ctsk ([6]; Ctsk 2.5–20 nM, in solution or pre-adsorbed on HAp): strong fluorescence
cleavage efficiency relative to Abz-HPGGPQ-EDN2Ph (less efficient) ([6]; OFS-1 vs literature value of Abz-HPGGPQ-EDN2Ph, ref [25] for the comparator): only fourfold less efficiently
Compound: COc1cc(N=Nc2ccccc2[N+](=O)[O-])c(C)cc1N=Nc1ccc(N(C)CCCC(=O)NCC(=O)NC(Cc2c[nH]cn2)C(=O)N2CCCC2C(=O)NCC(=O)NCC(=O)N2CCCC2C(=O)NC(CCC(N)=O)C(=O)NCC(=O)NCCC(=O)N[C@@H](CCCCNC(=O)c2ccc(-c3c4ccc(=O)cc-4oc4cc(O)ccc34)c(C(=O)O)c2)C(=O)NCCC(O)(P(=O)(O)O)P(=O)(O)O)cc1 (stereo partly drawn) [OFS-1] (X1-G[ξH][ξP]GG[ξP][ξQ]G[βAla]K(X2)-X3)
extrinsic fluorescence in water without enzyme [1]: virtually undetectable
OFS-1 fluorescence without osteoclasts ([2]; control wells, 5.0 μM OFS-1, not seeded with osteoclasts): not significantly fluorescent
OFS-1 fluorescent signal in co-culture ([3]; OFS-1 5.0 μM pre-treated HAp wells, osteoclasts + RPMI-8226-Luc): robust activation of OFS-1 fluorescent signals
OFS-1 fluorescent signal compared to solitary osteoclasts ([3]; osteoclasts + RPMI-8226-Luc vs solitary osteoclasts): increased by RPMI-8226-Luc cells
time-course of OFS-1 fluorescent activity ([4]; OFS-1 0.5 μM, 20 nM Ctsk, in solution, pH 7): fluorescent activity was immediately observed within 10 min and reached a plateau thereafter
time from which distinct in vivo fluorescent signal was detected ([5]; 100 μL of 50 μM OFS-1 retro-orbital, weeks after RPMI-8226-Luc cell injection): 4 wk
detection relative to myeloma cell luminescence ([5]; NSG/BLT humanized mice injected with RPMI-8226-Luc cells): before the co-localized luminescence of the myeloma cells could be detected
in vivo OFS-1 signal relative to tumor site / osteolysis lesions ([5]; another mouse, cervical area, post-mortem micro-CT): extensive osteolysis lesions (arrows), which corresponded to the sentinel OFS-1 signal; also recorded: a strong fluorescent signal was detected at (and extending beyond) the bioluminescent tumor site
in vivo OFS-1 signal in control animals ([5]; physiological level of bone resorption, control n = 1): did not show the OFS-1 signal
dependence of fluorescence intensity on OFS-1 concentration ([6]; 25 nM human Ctsk, 50 mM sodium acetate pH 5.5, 2.5 mM EDTA, 1 mM DTT, 37 °C, Supplementary Figure S3): depended linearly on the OFS-1 concentration up to 1 μM
catalytic efficiency (kcat/Km) ([6]; Ctsk 2.5 nM (Fig. 2), 50 mM NaOAc pH 5.5, 37 °C): 0.97 × 10^5 M-^1 s-^1
adsorption on HAp and bone mineral [7]: avidly adsorbed by hydroxyapatite (HAp) and bone mineral surfaces; also recorded: strongly and specifically binds to bone surfaces
Ctsk-dependent fluorescence of HAp-adsorbed OFS-1 [8]: time-course increase of fluorescent intensity; also recorded: Bright Ctsk-dependent fluorescence was again observed

Compound: NCCCC(O)(P(=O)(O)O)P(=O)(O)O [alendronate]
bone-affinity [9]: high bone-affinity

Compound: CC(C)(F)C[C@H](N[C@@H](c1ccc(-c2ccc(S(C)(=O)=O)cc2)cc1)C(F)(F)F)C(=O)NC1(C#N)CC1 [odanacatib]
pit formation by osteoclasts with odanacatib ([2]; 30 nM odanacatib): pit formation was again observed
osteoclast-induced OFS-1 fluorescence with odanacatib ([2]; 30 nM odanacatib (Figure S9)): fluorescence was suppressed
OFS-1 fluorescent signal in co-culture with odanacatib ([3]; 30 nM odanacatib): effectively inhibited

Compound: NCCC(O)(P(=O)(O)O)P(=O)(O)O [pamidronate]
bone-affinity [9]: high bone-affinity

Compound: Abz-HPGGPQ-EDN2Ph
catalytic efficiency [10]: 426000 M⁻¹ s⁻¹

Compound: HPGGPQ
cleavage by Ctsk ([11]; ref [24]): selectively cleaved by Ctsk
Ctsk cleavage site (original peptide) ([11]; well-established cleavage site, no reference at this place): Gly-Gly bond
